Measured values published in ChEMBL document CHEMBL1629558, “Effect of electrical current on the activities of antimicrobial agents against Pseudomonas aeruginosa, Staphylococcus aureus, and Staphylococcus epidermidis biofilms” (2009).
Values after ≈ are worked out from the molar mass of the structure shown.

Columns and labels:
Type in all cases: functional
[1] = tested on: Pseudomonas aeruginosa; experiment: Antimicrobial activity against Pseudomonas aeruginosa Xen 5 by broth microdilution method
Outline: (§1)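 Planktonic MICs determined by CLSI broth microdilution; strains (MRSA Xen 30, P. aeruginosa Xen 5) stored at −70°C.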

[2] = tested on: Pseudomonas aeruginosa; experiment: Antimicrobial activity against Pseudomonas aeruginosa Xen 5 biofilm assessed as log10 CFU/cm'2 in bacterial count
Outline: (§2)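 Biofilms grown on Teflon coupons in a CDC biofilm reactor (1 ml of 10^8 CFU/ml inoculum, 37°C shaking 18 h, then 18 h at room temperature). Coupons then sat 24 h at room temperature in flow chambers with fresh medium ± drug ± direct current via graphite electrodes. Biofilm removed by vortex plus 5 min sonication, plated on blood agar (37°C, 5% CO2, 48 h). Triplicate; mean log10 CFU/cm2.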

[3] = tested on: Pseudomonas aeruginosa; experiment: Antimicrobial activity against Pseudomonas aeruginosa Xen 5 biofilm assessed as log10 CFU/cm'2 in bacterial count in presence of 2000 microamperes of electric current by bioelectric effect assay; outline: as §2
[4] = tested on: Staphylococcus aureus; experiment: Antimicrobial activity against Staphylococcus aureus Xen 30 by broth microdilution method; outline: as §1
[5] = tested on: Staphylococcus epidermidis; experiment: Antimicrobial activity against Staphylococcus epidermidis Xen 43 by broth microdilution method
[6] = tested on: Staphylococcus aureus; experiment: Antimicrobial activity against Staphylococcus aureus Xen 30 biofilm assessed as log10 CFU/cm'2 in bacterial count; outline: as §2
[7] = tested on: Staphylococcus aureus; experiment: Antimicrobial activity against Staphylococcus aureus Xen 30 biofilm assessed as log10 CFU/cm'2 in bacterial count in presence of 200 microamperes of electric current by bioelectric effect assay
Outline: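 MRSA Xen 30 biofilms grown on Teflon coupons (12.5 mm) in a CDC biofilm reactor seeded with 1 ml of 10^8 CFU/ml: 18 h 37°C with shaking, then 18 h room temperature. Coupons were exposed in flow chambers to fresh medium ± antimicrobial with direct current for 24 h at room temperature. Biofilm was dislodged by vortex and sonication, then plated on blood agar. Counts are mean log10 CFU/cm2 from triplicate experiments.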

[8] = tested on: Staphylococcus epidermidis; experiment: Antimicrobial activity against Staphylococcus epidermidis Xen 43 biofilm assessed as log10 CFU/cm'2 in bacterial count; outline: as §2
[9] = tested on: Staphylococcus epidermidis; experiment: Antimicrobial activity against Staphylococcus epidermidis Xen 43 biofilm assessed as log10 CFU/cm'2 in bacterial count in presence of 2000 microamperes of electric current by bioelectric effect assay; outline: as §2
[10] = tested on: Staphylococcus aureus; experiment: Antimicrobial activity against Staphylococcus aureus Xen 30 biofilm assessed as log10 CFU/cm'2 in bacterial count in presence of 2000 microamperes of electric current by bioelectric effect assay; outline: as §2
[11] = tested on: Staphylococcus epidermidis; experiment: Antimicrobial activity against Staphylococcus epidermidis Xen 43 biofilm assessed as log10 CFU/cm'2 in bacterial count in presence of 200 microamperes of electric current by bioelectric effect assay; outline: as §2
[12] = tested on: Staphylococcus aureus; experiment: Antimicrobial activity against Staphylococcus aureus Xen 30 biofilm assessed as log10 CFU/cm'2 in bacterial count in presence of 20 microamperes of electric current by bioelectric effect assay; outline: as §2
[13] = tested on: Pseudomonas aeruginosa; experiment: Antimicrobial activity against Pseudomonas aeruginosa Xen 5 biofilm assessed as log10 CFU/cm'2 in bacterial count in presence of 200 microamperes of electric current by bioelectric effect assay; outline: as §2

Row | Structure (SMILES) | MIC [1] [µg/mL] | log10cfu [2] | log10cfu [3] | MIC [4] [µg/mL] | MIC [5] [µg/mL] | log10cfu [6] | log10cfu [7] | log10cfu [8] | log10cfu [9] | log10cfu [10] | log10cfu [11] | log10cfu [12] | log10cfu [13]
1 | CO/N=C(\C(=O)N[C@@H]1C(=O)N2C(C(=O)[O-])=C(C[N+]3(C)CCCC3)CS[C@H]12)c1csc(N)n1 | 2 (≈ 4.16 µM) | 0.96 | 1.43 |  |  |  |  |  |  |  |  |  | 
2 | CCCCCCCCCC(=O)N[C@@H](Cc1c[nH]c2ccccc12)C(=O)N[C@H](CC(N)=O)C(=O)N[C@@H](CC(=O)O)C(=O)N[C@@H]1C(=O)NCC(=O)N[C@@H](CCCN)C(=O)N[C@@H](CC(=O)O)C(=O)N[C@H](C)C(=O)N[C@@H](CC(=O)O)C(=O)NCC(=O)N[C@H](CO)C(=O)N[C@@H]([C@H](C)CC(=O)O)C(=O)N[C@@H](CC(=O)c2ccccc2N)C(=O)O[C@@H]1C |  |  |  | 1 (≈ 0.617 µM) | 0.125 (≈ 0.0771 µM) | 1.63 | 1.94 | -0.38 | 1.2 |  |  |  | 
3 | O=C(O)c1cn(C2CC2)c2cc(N3CCNCC3)c(F)cc2c1=O [CIPROFLOXACIN] |  | -0.63 | 1.86 |  |  |  |  |  |  |  |  |  | 
4 | CC[C@H]1OC(=O)[C@H](C)[C@@H](O[C@H]2C[C@@](C)(OC)[C@@H](O)[C@H](C)O2)[C@H](C)[C@@H](O[C@@H]2O[C@H](C)C[C@H](N(C)C)[C@H]2O)[C@](C)(O)C[C@@H](C)C(=O)[C@H](C)[C@@H](O)[C@]1(C)O [ERYTHROMYCIN] |  |  |  | 0.5 (≈ 0.681 µM) | 0.125 (≈ 0.17 µM) | -0.17 |  | 0.7 |  | 0.27 | 2.04 |  | 
5 | CC(=O)NC[C@H]1CN(c2ccc(N3CCOCC3)c(F)c2)C(=O)O1 [LINEZOLID] |  |  |  |  | 1 (≈ 2.96 µM) | 0.62 |  | 0.22 |  | 1.51 | 0.63 |  | 
6 | CN(C)c1ccc(O)c2c1C[C@H]1C[C@H]3[C@H](N(C)C)C(O)=C(C(N)=O)C(=O)[C@@]3(O)C(O)=C1C2=O [MINOCYCLINE] |  |  |  | 4 (≈ 8.74 µM) | 1 (≈ 2.19 µM) | 0.7 |  | -0.18 |  |  | 3.32 | 2.04 | 
7 | COc1c(N2C[C@@H]3CCCN[C@@H]3C2)c(F)cc2c(=O)c(C(=O)O)cn(C3CC3)c12 [MOXIFLOXACIN] |  |  |  | 2 (≈ 4.98 µM) | ≤ 0.125 | 1.33 |  | -0.41 | 0.82 |  |  | 2.1 | 
8 | CO[C@H]1/C=C/O[C@@]2(C)Oc3c(C)c(O)c4c(O)c(c(/C=N/N5CCN(C)CC5)c(O)c4c3C2=O)NC(=O)/C(C)=C\C=C\[C@H](C)[C@H](O)[C@@H](C)[C@@H](O)[C@@H](C)[C@H](OC(C)=O)[C@@H]1C [RIFAMPIN] |  |  |  | 2 (≈ 2.43 µM) | ≤ 0.125 | 0.86 |  | 0.17 | 2.5 | 1.78 |  |  | 
9 | NC[C@H]1O[C@H](O[C@H]2[C@H](O)[C@@H](O[C@H]3O[C@H](CO)[C@@H](O)[C@H](N)[C@H]3O)[C@H](N)C[C@@H]2N)[C@H](N)C[C@@H]1O [TOBRAMYCIN] | 1 (≈ 2.14 µM) | 1.69 |  | 4 (≈ 8.56 µM) | 0.25 (≈ 0.535 µM) | 0.86 |  | 0.2 | 3.08 | 2 |  |  | 2.48
10 | CN[C@H](CC(C)C)C(=O)N[C@H]1C(=O)N[C@@H](CC(N)=O)C(=O)N[C@H]2C(=O)N[C@H]3C(=O)N[C@H](C(=O)N[C@H](C(=O)O)c4cc(O)cc(O)c4-c4cc3ccc4O)[C@H](O)c3ccc(c(Cl)c3)Oc3cc2cc(c3O[C@@H]2O[C@H](CO)[C@@H](O)[C@H](O)[C@H]2O[C@H]2C[C@](C)(N)[C@H](O)[C@H](C)O2)Oc2ccc(cc2Cl)[C@H]1O [VANCOMYCIN] |  |  |  |  |  | -0.31 | 1.59 | 0.7 | 2.09 |  |  |  | 
